Experimental data from ChEMBL document CHEMBL3243964, “Biomolecules bearing the S- or SeAsMe2 function: amino acid and steroid derivatives” (J Med Chem, 1979).
The source made the active and inactive calls. The calls are words filed in the database; no cut-off is given here.

Legend:
Mus musculus = species on record: Mus musculus; test: Toxicity in mouse allografted with mouse L1210 cells; type: organism-based
L1210 [1] = test: Carcinostatic activity against mouse L1210 cells allografted in mouse assessed as increase in survival at 100 mg/kg relative to control; type: functional
L1210 [2] = test: Carcinostatic activity against mouse L1210 cells allografted in mouse assessed as increase in survival at 50 mg/kg relative to control; type: functional
L1210 [3] = test: Carcinostatic activity against mouse L1210 cells allografted in mouse assessed as increase in life span at 100 mg/kg relative to control; type: functional
How it was run: (§1)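 Mice bearing L1210 lymphoid leukemia, tested externally. Read-out is percent increased life span (ILS) of treated versus control animals at the dose shown in mg/kg.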

Staphylococcus aureus [4] = test: Bacteriostatic activity against Staphylococcus aureus 209; type: functional
Staphylococcus aureus [5] = test: Bacteriostatic activity against Staphylococcus aureus 209 cultured in nutrient broth; type: functional, organism-based
How it was run: (§2)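 Bacteria grown in nutrient broth with the compound. Read-out is inhibition of growth, with total inhibition scored. Gram-negative (K. pneumoniae) and Gram-positive strains were tested.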

Klebsiella pneumoniae = test: Bacteriostatic activity against Klebsiella pneumoniae; type: functional, organism-based; how it was run: as §2
L1210 [6] = test: Carcinostatic activity against mouse L1210 cells allografted in mouse assessed as increase in life span at 500 mg/kg relative to control; type: functional; how it was run: as §1

Row | Compound | Activity (Mus musculus) [mg/kg] | T/C (L1210 [1]) [%] | T/C (L1210 [2]) [%] | Activity (L1210 [3]) [%] | inhibition zone (IZ) (Staphylococcus aureus [4]) [mm] | growth inhibition (GI) (Staphylococcus aureus [5]) | Activity (Klebsiella pneumoniae) | Activity (L1210 [6]) [%]
1 | C[As](C)SCC[C@H](NC(=O)[C@@H](N)CCS[As](C)C)C(=O)O | > 200 | 144 | – | – | – | – | – | –
2 | C[As](C)SCC[C@@H](CCCCC(=O)O)S[As](C)C | 100 | – | 128 | 33 | – | – | – | –
3 | C[As](C)SCC(N)C(=O)O (racemic) | 200 | – | 110 | – | 15 | Active | – | –
4 | C[As](C)SC[C@H](NC(=O)CC[C@H](N)C(=O)O)C(=O)NCC(=O)O [DARINAPARSIN] | 400 | 164 | – | – | 20 | Active | Active | 33
